According to ChEMBL document CHEMBL1926530, “Novel pyrazolo[1,5-a]pyridines as p110α-selective PI3 kinase inhibitors: Exploring the benzenesulfonohydrazide SAR” (Bioorg Med Chem, 2012):
pIC50: −log10 of the molar value.

Experiments:
[1] = Cytotoxicity against human NZB5 cells assessed as inhibition of [3H]thymidine incorporation measured after 5 days; type: functional, cell-based
Outline: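 Early-passage lines grown in α-MEM with insulin, transferrin, selenite and 5% FBS. Wells seeded with 1000 cells; inhibitor in dilution steps up to a maximum of 20. Five days under 5% O₂/5% CO₂/90% N₂, ³H-thymidine added for the last 6 h. Duplicates per dose; fit y = y₀ + ae^−bx; IC50 = 50% reduction in incorporation.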

[2] = target: T1, Phosphatidylinositol 4,5-bisphosphate 3-kinase catalytic subunit alpha isoform (Homo sapiens, UniProt P42336, H1047R); experiment: Inhibition of PI3K […] H1047R mutant-mediated PKB phosphorylation at Ser473 in human HCT116 cells after 15 mins by immunoblot analysis; type: cell-based, HCT-116
Outline: (§1)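 HCT-116 cells in MEM alpha with 10% FBS and penicillin/streptomycin, seeded, grown 1 day, then starved overnight serum-free. Inhibitor in DMSO (0.1% final) at varying concentrations for 15 min, then 500 nM insulin for 5 min. Lysates immunoblotted for phospho-PKB at Ser473 or Thr308.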

[3] = Cmax in CD1 mouse at 10 mg/kg, ip; type: ADME, organism-based; parameters: dose 10 mg/kg, route intraperitoneal; settings: in vivo
Outline: (§2)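 Age-matched specific pathogen-free male CD-1 mice; single 10 mg/kg i.p. dose in 5% DMSO, 45% PEG-400, 20% 2-hydroxypropyl-β-cyclodextrin, 30% water. Blood sampled at multiple times post-dose; plasma taken after centrifugation (10 min, 6000 rpm, 20 °C). Plasma analysed by LC-MS/MS; parameters from non-compartmental analysis.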

[4] = target: Serine/threonine-protein kinase mTOR (Homo sapiens, UniProt P42345); experiment: Inhibition of mTOR
Mus musculus = experiment: Toxicity in Rag1 knockout mouse xenografted with human HCT116 cells assessed as body weight loss at 40 mg/kg, ip QD measured on day 7 relative to untreated control; type: organism-based, HCT-116; parameters: dose 40 mg/kg, route intraperitoneal; settings: in vivo
Outline: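 Male Rag1−/− mice (age-matched, SPF) inoculated s.c. with 5 × 10⁶ HCT-116 cells in PBS. Dosing started at ~150 mm³ tumours: q.d. i.p. in 7.5% DMSO, 42.5% PEG-400, 20% 2-hydroxypropyl-β-cyclodextrin, 30% water; controls received vehicle. Volume = (L × w²) × π/6, measured three times weekly; bodyweight daily. Treatment stopped if mean weight loss >15%; 1-way ANOVA with Holm–Sidak.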

[5] = target: T2, Phosphatidylinositol 4,5-bisphosphate 3-kinase catalytic subunit delta isoform (Homo sapiens, UniProt O00329); experiment: Inhibition of recombinant PI3K p110delta using L-alpha-phosphatidylinositol as substrate and [gamma33P]ATP after 60 mins by thin layer chromatographic technique
T2 sequence (O00329 whole entry): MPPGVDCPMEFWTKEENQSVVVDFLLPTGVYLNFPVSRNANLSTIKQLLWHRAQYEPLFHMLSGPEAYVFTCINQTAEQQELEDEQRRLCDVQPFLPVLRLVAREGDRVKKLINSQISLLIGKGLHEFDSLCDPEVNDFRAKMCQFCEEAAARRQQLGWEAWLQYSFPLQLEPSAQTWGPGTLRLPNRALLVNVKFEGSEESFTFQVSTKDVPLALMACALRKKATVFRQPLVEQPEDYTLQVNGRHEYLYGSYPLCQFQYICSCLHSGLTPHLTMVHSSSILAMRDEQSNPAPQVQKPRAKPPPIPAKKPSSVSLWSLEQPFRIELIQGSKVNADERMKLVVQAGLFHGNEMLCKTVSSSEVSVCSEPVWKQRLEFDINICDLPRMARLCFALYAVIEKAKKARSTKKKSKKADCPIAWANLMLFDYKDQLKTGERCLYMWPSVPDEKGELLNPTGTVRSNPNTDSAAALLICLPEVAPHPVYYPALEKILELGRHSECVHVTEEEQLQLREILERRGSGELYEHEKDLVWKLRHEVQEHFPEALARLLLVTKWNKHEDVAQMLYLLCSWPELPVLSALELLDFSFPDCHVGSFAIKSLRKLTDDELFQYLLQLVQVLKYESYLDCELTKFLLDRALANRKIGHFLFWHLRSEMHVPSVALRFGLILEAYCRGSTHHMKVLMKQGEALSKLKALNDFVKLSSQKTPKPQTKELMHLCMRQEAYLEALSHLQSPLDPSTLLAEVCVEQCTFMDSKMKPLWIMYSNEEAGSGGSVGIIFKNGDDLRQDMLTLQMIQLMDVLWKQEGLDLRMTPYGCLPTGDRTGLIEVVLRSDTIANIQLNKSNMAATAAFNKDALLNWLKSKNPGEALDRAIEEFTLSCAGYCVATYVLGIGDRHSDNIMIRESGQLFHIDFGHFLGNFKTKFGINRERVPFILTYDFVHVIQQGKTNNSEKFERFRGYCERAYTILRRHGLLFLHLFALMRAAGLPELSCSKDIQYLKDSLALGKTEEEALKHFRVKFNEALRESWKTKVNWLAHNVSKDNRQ
Outline: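 In-house recombinant enzyme (0.1 µg) with L-α-phosphatidylinositol in 40 mM Tris-HCl pH 7.4, 200 mM NaCl, 1 mM EDTA; DMSO 1% final. Started with 5 mM MgCl₂, 100 µM ATP plus [γ-³³P]ATP; 1 h at room temperature, stopped with 1 M HCl. Lipids extracted, separated by TLC, phosphorimaged. Nine inhibitor concentrations; two experiments, IC50 averaged.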

[6] = target: High affinity nerve growth factor receptor (Homo sapiens) (UniProt P04629); experiment: Inhibition of TrkA assessed as residual activity at 10 uM
[7] = target: Ribosomal protein S6 kinase alpha-1 (Homo sapiens) (UniProt Q15418); experiment: Inhibition of RSK1 assessed as residual activity at 1 uM
[8] = Tmax in CD1 mouse at 10 mg/kg, ip; type: ADME, organism-based; parameters: dose 10 mg/kg, route intraperitoneal; settings: in vivo; outline: as §2
[9] = target: T1, Phosphatidylinositol 4,5-bisphosphate 3-kinase catalytic subunit alpha isoform; experiment: Inhibition of PI3K […] H1047R mutant-mediated PKB phosphorylation at Thr308 in human HCT116 cells after 15 mins by immunoblot analysis; type: cell-based, HCT-116; outline: as §1
[10] = target: Misshapen-like kinase 1 (Homo sapiens) (UniProt Q8N4C8); experiment: Inhibition of MINK1 assessed as residual activity at 1 uM
Sequence of Misshapen-like kinase 1 (Homo sapiens) (Q8N4C8 whole entry, looked up): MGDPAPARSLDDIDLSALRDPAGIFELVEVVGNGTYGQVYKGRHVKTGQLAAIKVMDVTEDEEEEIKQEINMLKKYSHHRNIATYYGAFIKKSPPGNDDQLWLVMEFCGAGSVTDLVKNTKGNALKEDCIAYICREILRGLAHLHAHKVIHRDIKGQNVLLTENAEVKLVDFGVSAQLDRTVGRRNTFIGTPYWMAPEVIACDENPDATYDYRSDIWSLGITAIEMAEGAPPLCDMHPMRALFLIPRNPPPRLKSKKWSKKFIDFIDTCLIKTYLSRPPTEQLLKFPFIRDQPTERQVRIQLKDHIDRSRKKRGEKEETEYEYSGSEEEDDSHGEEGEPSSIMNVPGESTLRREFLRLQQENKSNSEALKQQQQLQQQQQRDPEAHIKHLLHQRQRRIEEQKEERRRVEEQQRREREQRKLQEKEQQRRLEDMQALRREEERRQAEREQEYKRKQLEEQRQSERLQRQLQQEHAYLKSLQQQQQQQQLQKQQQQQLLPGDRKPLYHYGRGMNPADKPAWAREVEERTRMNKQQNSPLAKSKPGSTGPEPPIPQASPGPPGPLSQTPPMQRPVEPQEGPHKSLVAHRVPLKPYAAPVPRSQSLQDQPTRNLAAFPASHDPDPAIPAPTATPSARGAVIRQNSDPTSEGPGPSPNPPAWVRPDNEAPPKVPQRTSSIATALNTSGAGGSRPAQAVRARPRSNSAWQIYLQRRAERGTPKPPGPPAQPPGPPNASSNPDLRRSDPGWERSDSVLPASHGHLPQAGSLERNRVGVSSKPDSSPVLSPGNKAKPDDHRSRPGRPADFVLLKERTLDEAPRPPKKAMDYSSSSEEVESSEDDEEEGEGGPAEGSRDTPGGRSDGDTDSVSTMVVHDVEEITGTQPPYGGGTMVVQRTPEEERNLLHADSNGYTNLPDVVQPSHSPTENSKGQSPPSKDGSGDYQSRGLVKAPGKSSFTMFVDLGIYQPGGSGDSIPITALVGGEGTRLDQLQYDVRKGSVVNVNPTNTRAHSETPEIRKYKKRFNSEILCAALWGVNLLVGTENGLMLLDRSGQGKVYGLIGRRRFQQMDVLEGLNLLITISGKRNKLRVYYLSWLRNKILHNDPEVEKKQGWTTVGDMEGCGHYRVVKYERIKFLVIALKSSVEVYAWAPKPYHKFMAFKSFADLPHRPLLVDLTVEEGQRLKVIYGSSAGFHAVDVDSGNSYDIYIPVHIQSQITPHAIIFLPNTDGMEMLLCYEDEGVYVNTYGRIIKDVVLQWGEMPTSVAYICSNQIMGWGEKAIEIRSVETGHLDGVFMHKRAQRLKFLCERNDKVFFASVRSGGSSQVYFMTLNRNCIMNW

T1 sequence (P42336 whole entry H1047R, canonical isoform): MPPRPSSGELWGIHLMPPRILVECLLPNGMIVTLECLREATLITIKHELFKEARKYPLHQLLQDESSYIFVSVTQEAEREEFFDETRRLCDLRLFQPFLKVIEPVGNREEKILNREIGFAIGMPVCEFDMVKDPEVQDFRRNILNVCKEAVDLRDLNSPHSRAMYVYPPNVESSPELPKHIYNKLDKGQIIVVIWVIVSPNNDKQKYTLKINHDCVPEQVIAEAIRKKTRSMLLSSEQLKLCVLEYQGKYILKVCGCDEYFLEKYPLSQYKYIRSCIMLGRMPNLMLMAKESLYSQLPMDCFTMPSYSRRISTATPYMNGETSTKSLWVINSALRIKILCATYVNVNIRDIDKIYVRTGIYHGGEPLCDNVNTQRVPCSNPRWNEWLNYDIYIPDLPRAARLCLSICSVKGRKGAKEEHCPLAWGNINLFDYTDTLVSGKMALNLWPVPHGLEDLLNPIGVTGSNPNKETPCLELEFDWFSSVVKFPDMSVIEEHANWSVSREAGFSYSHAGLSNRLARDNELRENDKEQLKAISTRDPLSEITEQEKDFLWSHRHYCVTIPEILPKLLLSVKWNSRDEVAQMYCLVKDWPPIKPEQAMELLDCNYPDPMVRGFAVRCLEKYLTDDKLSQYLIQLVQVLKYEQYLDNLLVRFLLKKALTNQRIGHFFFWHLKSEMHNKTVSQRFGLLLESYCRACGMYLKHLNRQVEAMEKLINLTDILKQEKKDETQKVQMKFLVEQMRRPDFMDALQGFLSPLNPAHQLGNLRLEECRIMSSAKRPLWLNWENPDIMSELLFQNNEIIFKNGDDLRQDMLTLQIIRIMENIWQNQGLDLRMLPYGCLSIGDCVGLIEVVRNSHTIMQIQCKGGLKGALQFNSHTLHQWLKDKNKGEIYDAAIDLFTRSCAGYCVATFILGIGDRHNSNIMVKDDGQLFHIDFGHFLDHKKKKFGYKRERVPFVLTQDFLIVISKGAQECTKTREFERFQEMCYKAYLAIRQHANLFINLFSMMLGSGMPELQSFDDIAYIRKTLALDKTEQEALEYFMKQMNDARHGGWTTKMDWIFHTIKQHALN
Sequence of High affinity nerve growth factor receptor (Homo sapiens) (P04629 33-796 limits assumed): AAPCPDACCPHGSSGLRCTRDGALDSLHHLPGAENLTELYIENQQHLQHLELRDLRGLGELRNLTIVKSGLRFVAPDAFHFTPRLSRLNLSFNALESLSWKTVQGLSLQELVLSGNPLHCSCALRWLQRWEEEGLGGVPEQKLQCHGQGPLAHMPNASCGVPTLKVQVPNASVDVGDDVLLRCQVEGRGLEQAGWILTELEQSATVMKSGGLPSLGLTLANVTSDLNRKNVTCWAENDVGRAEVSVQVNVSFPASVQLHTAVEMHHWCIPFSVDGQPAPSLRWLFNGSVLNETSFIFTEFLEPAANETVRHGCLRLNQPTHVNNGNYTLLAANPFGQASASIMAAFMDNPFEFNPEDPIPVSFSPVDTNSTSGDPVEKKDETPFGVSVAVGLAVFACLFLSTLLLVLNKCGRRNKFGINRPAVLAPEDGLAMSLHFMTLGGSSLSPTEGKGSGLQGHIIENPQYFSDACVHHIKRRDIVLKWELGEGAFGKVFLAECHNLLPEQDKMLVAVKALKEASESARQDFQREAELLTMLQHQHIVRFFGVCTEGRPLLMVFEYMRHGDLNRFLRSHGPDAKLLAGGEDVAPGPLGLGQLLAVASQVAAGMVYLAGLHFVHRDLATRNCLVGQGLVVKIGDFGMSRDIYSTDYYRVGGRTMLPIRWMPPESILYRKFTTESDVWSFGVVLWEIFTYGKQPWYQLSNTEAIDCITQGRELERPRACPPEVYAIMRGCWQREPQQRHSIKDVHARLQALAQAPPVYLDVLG
Sequence of Ribosomal protein S6 kinase alpha-1 (Homo sapiens) (Q15418 whole entry): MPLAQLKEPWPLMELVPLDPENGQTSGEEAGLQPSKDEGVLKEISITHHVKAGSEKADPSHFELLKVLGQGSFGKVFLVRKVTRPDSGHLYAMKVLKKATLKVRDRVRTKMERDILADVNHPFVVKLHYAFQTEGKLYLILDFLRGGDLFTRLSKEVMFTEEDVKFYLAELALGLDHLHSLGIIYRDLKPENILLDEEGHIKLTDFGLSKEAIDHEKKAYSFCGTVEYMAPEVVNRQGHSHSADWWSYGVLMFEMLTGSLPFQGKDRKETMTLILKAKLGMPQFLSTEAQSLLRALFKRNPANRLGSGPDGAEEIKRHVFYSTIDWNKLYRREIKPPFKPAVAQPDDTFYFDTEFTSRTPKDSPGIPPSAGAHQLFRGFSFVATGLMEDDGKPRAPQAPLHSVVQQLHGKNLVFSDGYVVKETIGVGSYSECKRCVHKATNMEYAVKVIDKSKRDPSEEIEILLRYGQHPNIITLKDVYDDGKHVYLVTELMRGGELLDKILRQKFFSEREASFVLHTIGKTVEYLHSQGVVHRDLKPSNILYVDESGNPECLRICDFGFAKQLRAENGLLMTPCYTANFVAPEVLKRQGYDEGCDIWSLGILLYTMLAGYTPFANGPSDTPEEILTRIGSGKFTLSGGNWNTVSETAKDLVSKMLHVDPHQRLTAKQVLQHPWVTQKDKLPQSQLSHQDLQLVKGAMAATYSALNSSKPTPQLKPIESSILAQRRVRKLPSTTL

Cc1ccc([N+](=O)[O-])cc1S(=O)(=O)N(CCO)/N=C/c1cnn2ccc(C#N)cc12
pIC50 [1]: 7.22
pIC50 [2]: 7.09
Cmax [3]: 7.58 µM
pIC50 [4]: 6.63
Activity (Mus musculus): > 15%
pIC50 [5]: 7.27
Activity [6]: 15%
Activity [7]: 18%
Tmax [8]: 5 min
pIC50 [9]: 7.31
Activity [10]: 16%
